Paper PMC9302689 (British Journal of Clinical Pharmacology, 2022)
Marks after values point to notes of the source that are not given here.

Tests used:
Format in all cases: in vivo, human
[1] = test system: healthy male subjects; experiment: VAS Bond and Lader; conditions: 12-hour post-dose period
Summary of the method: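 Subjects marked 16 horizontal 100 mm visual analogue scales twice pre-dose and at 0.5–10 h after a single dose or placebo. Three factors were derived: alertness from 9 scores, mood from 5 and calmness from 2. Change from baseline over 12 h was analysed by MMRM against pooled placebo, with baseline as covariate.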

[2] = test system: healthy male subjects; experiment: NeuroCart smooth pursuit; conditions: 12-hour post-dose period
Summary of the method: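 This used the same head-fixed screen set-up as the saccade test. Subjects tracked a dot moving continuously at 0.3–1.1 Hz in 0.1 Hz steps, twice pre-dose and at 0.5–10 h after a single dose or placebo. Change from baseline over 12 h was analysed by MMRM against pooled placebo, with baseline as covariate.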

[3] = test system: healthy male subjects; experiment: Serum neuro-endocrine hormones; conditions: for Cortisol (ng/ml), LSM CFB / Cortisol (ng/ml), estimate of difference compared to placebo / Prolactin (ng/ml), LSM CFB / Prolactin (ng/ml), estimate of difference compared to placebo: 2 hours post-dose, serum
Summary of the method: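 Serum was sampled pre-dose and at 0.25–36 h after a single dose or placebo in healthy men. Cortisol was measured by validated LC–MS/MS (LLOQ 2.00 ng/mL) and prolactin by time-resolved fluoroimmunoassay (LLOQ 0.260 ng/mL). Values were ln-transformed and analysed by MMRM using the 2-h post-dose data, with baseline as covariate and pooled placebo as reference, then back-transformed.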

[4] = test system: healthy male subjects; experiment: Orthostatic hypotension

CN1CCC23CCCCC2C1Cc1ccc(C(N)=O)cc13 (stereo not drawn) [ALKS 7119, (9α, 13α)‐17‐methylmorphinan‐3‐carboxamide]
VAS Bond and Lader “calmness”, LSM CFB ([1]; 3 mg single oral dose): 6.65 mm
VAS Bond and Lader “mood”, LSM CFB ([1]; 3 mg single oral dose): 6.17 mm
VAS Bond and Lader “subjective alertness”, LSM CFB ([1]; 3 mg single oral dose): 1.64 mm
VAS Bond and Lader “calmness”, LSM CFB ([1]; 10 mg single oral dose): −0.31 mm
VAS Bond and Lader “mood”, LSM CFB ([1]; 10 mg single oral dose): −0.04 mm
VAS Bond and Lader “subjective alertness”, LSM CFB ([1]; 10 mg single oral dose): 0.03 mm
VAS Bond and Lader “calmness”, LSM CFB ([1]; 25 mg single oral dose): −0.57 mm
VAS Bond and Lader “mood”, LSM CFB ([1]; 25 mg single oral dose): −0.14 mm
VAS Bond and Lader “subjective alertness”, LSM CFB ([1]; 25 mg single oral dose): 0.26 mm
VAS Bond and Lader “calmness”, LSM CFB ([1]; 50 mg single oral dose): 3.6 mm
VAS Bond and Lader “mood”, LSM CFB ([1]; 50 mg single oral dose): 4.47 mm
VAS Bond and Lader “subjective alertness”, LSM CFB ([1]; 50 mg single oral dose): 0.96 mm
VAS Bond and Lader “calmness”, LSM CFB ([1]; 75 mg single oral dose): 0.26 mm
VAS Bond and Lader “mood”, LSM CFB ([1]; 75 mg single oral dose): −0.82 mm
VAS Bond and Lader “subjective alertness”, LSM CFB ([1]; 75 mg single oral dose): −1.02 mm
VAS Bond and Lader “calmness”, LSM CFB ([1]; 100 mg single oral dose): 0.58 mm
VAS Bond and Lader “mood”, LSM CFB ([1]; 100 mg single oral dose): 0.56 mm
VAS Bond and Lader “subjective alertness”, LSM CFB ([1]; 100 mg single oral dose): 0.57 mm
VAS Bond and Lader “calmness”, LSM CFB ([1]; 125 mg single oral dose): 0.46 mm
VAS Bond and Lader “mood”, LSM CFB ([1]; 125 mg single oral dose): 1.63 mm
VAS Bond and Lader “subjective alertness”, LSM CFB ([1]; 125 mg single oral dose): −0.56 mm
VAS Bond and Lader “calmness”, LSM CFB ([1]; 150 mg single oral dose): 2.59 mm
VAS Bond and Lader “mood”, LSM CFB ([1]; 150 mg single oral dose): 3.35 mm
VAS Bond and Lader “subjective alertness”, LSM CFB ([1]; 150 mg single oral dose): 1.94 mm
VAS Bond and Lader “calmness”, LSM CFB ([1]; 175 mg single oral dose): 0.08 mm
VAS Bond and Lader “mood”, LSM CFB ([1]; 175 mg single oral dose): 0.11 mm
VAS Bond and Lader “subjective alertness”, LSM CFB ([1]; 175 mg single oral dose): −1.17 mm
VAS Bond and Lader “calmness”, LSM CFB ([1]; 200 mg single oral dose): 0.68 mm
VAS Bond and Lader “mood”, LSM CFB ([1]; 200 mg single oral dose): 0.51 mm
VAS Bond and Lader “subjective alertness”, LSM CFB ([1]; 200 mg single oral dose): 0.09 mm
Smooth pursuit, LSM CFB ([2]; 3 mg single oral dose): −0.26%
Smooth pursuit, LSM CFB ([2]; 10 mg single oral dose): 0.06%
Smooth pursuit, LSM CFB ([2]; 25 mg single oral dose): −1.44%
Smooth pursuit, LSM CFB ([2]; 50 mg single oral dose): −0.03%
Smooth pursuit, LSM CFB ([2]; 75 mg single oral dose): −3.44%
Smooth pursuit, LSM CFB ([2]; 100 mg single oral dose): −0.49%
Smooth pursuit, LSM CFB ([2]; 125 mg single oral dose): −3.82%
Smooth pursuit, LSM CFB ([2]; 150 mg single oral dose): −1.14%
Smooth pursuit, LSM CFB ([2]; 175 mg single oral dose): −1.07%
Smooth pursuit, LSM CFB ([2]; 200 mg single oral dose): 1.24%
Cortisol (ng/ml), LSM CFB ([3]; 3 mg single oral dose): −22.9 % change
Cortisol (ng/ml), estimate of difference compared to placebo ([3]; 3 mg single oral dose): −3.6 (−31.1, 34.9) P = .83 % change
Prolactin (ng/ml), LSM CFB ([3]; 3 mg single oral dose): −3.6 % change
Prolactin (ng/ml), estimate of difference compared to placebo ([3]; 3 mg single oral dose): −3.2 (−26.9; 28.3) P = .82 % change
Cortisol (ng/ml), LSM CFB ([3]; 10 mg single oral dose): 8.9 % change
Cortisol (ng/ml), estimate of difference compared to placebo ([3]; 10 mg single oral dose): −31.8 (−51.3; −4.5) P = .03 ^* % change
Prolactin (ng/ml), LSM CFB ([3]; 10 mg single oral dose): −15.3 % change
Prolactin (ng/ml), estimate of difference compared to placebo ([3]; 10 mg single oral dose): 10.1 (−16.9; 45.9) P = .50 % change
Cortisol (ng/ml), LSM CFB ([3]; 25 mg single oral dose): −20.8 % change
Cortisol (ng/ml), estimate of difference compared to placebo ([3]; 25 mg single oral dose): −6.2 (−32.9; 31.3) P = .71 % change
Prolactin (ng/ml), LSM CFB ([3]; 25 mg single oral dose): 8.0 % change
Prolactin (ng/ml), estimate of difference compared to placebo ([3]; 25 mg single oral dose): −13.6 (−34.8; 14.5) P = .31 % change
Cortisol (ng/ml), LSM CFB ([3]; 50 mg single oral dose): 12.7 % change
Prolactin (ng/ml), LSM CFB ([3]; 50 mg single oral dose): 66.0 % change
Cortisol (ng/ml), LSM CFB ([3]; 75 mg single oral dose): 36.5 % change
Cortisol (ng/ml), estimate of difference compared to placebo ([3]; 75 mg single oral dose): −45.5 (−61.1; −23.8) P < .01 ^* % change
Prolactin (ng/ml), LSM CFB ([3]; 75 mg single oral dose): 63.4 % change
Prolactin (ng/ml), estimate of difference compared to placebo ([3]; 75 mg single oral dose): −42.9 (−56.9; −24.3) P < .01 ^* % change
Cortisol (ng/ml), LSM CFB ([3]; 100 mg single oral dose): 70.3 % change
Cortisol (ng/ml), estimate of difference compared to placebo ([3]; 100 mg single oral dose): −56.4 (−68.8; −38.9) P < .01 ^* % change
Prolactin (ng/ml), LSM CFB ([3]; 100 mg single oral dose): 72.0 % change
Prolactin (ng/ml), estimate of difference compared to placebo ([3]; 100 mg single oral dose): −45.8 (−59.1; −28.1) P < .01 ^* % change
Cortisol (ng/ml), LSM CFB ([3]; 125 mg single oral dose): 52.6 % change
Cortisol (ng/ml), estimate of difference compared to placebo ([3]; 125 mg single oral dose): −51.3 (−65.2; −31.8) P < .01 ^* % change
Prolactin (ng/ml), LSM CFB ([3]; 125 mg single oral dose): 28.0 % change
Prolactin (ng/ml), estimate of difference compared to placebo ([3]; 125 mg single oral dose): −27.1 (−45.1; −3.3) P = .03 ^* % change
Cortisol (ng/ml), LSM CFB ([3]; 150 mg single oral dose): 84.4 % change
Cortisol (ng/ml), estimate of difference compared to placebo ([3]; 150 mg single oral dose): −59.7 (−71.2; −43.6) P < .01 ^* % change
Prolactin (ng/ml), LSM CFB ([3]; 150 mg single oral dose): 106.9 % change
Prolactin (ng/ml), estimate of difference compared to placebo ([3]; 150 mg single oral dose): −54.9 (−66.0; −40.2) P < .01 ^* % change
Cortisol (ng/ml), LSM CFB ([3]; 175 mg single oral dose): 53.6 % change
Cortisol (ng/ml), estimate of difference compared to placebo ([3]; 175 mg single oral dose): −51.6 (−65.4; −32.3) P < .01 ^* % change
Prolactin (ng/ml), LSM CFB ([3]; 175 mg single oral dose): 81.7 % change
Prolactin (ng/ml), estimate of difference compared to placebo ([3]; 175 mg single oral dose): −48.7 (−61.3; −32.0) P < .01 ^* % change
Cortisol (ng/ml), LSM CFB ([3]; 200 mg single oral dose): 64.7 % change
Cortisol (ng/ml), estimate of difference compared to placebo ([3]; 200 mg single oral dose): −54.9 (−67.8; −36.9) P < .01 ^* % change
Prolactin (ng/ml), LSM CFB ([3]; 200 mg single oral dose): 111.3 % change
Prolactin (ng/ml), estimate of difference compared to placebo ([3]; 200 mg single oral dose): −55.8 (−66.7; −41.5) P < .01 ^* % change
Serum cortisol, increase vs placebo (estimate of difference) ([3]; from dose levels ≥50 mg): 51.7 % change
Serum prolactin, increase vs placebo (estimate of difference) ([3]; from dose levels ≥50 mg): 77.9 % change
Incidence of orthostatic hypotension ([4]; 200 mg dosing group, three subjects): 37.5%
Incidence of orthostatic hypotension ([4]; all ALKS 7119 dose groups (placebo 15%)): 17.5%
